Where “and” joins values, the source holds several entries; their conditions need not be identical. Equal entries are not always repeated. No end group written: not given here.
What was measured:
[1] = system: G9a; experiment: In vitro automethylation assay of G9a; assay type: biochemical, murine; conditions: 100 fold excess cold AdoMet with tritiated AdoMet; Figure 2B lanes 2 versus 3
Summary of the method: (§1)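 Automethylation: recombinant murine G9a (full-length or MBP-fused construct lacking the N-terminal 633 aa) incubated with S-adenosyl-L-[methyl-³H]methionine, either alone or, for H3 signal, with recombinant histone H3. Parallel reactions contained excess unlabelled AdoMet as competitor. Reactions run at 25°C for 1 h with 7 µM tritiated AdoMet, resolved on 4–20% SDS-PAGE, Coomassie-stained and fluorographed on film.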

[2] = system: H3; experiment: In vitro methylation of histone H3; assay type: biochemical; conditions: 100 fold excess cold AdoMet with tritiated AdoMet; Figure 2B lanes 4 versus 5
Summary of the method: as §1

[3] = biological target: T1, G9afl (Mus musculus, UniProt Q9Z148); experiment: Steady-state kinetics of G9afl on peptides representing ARKT/S motifs; assay type: biochemical, murine; conditions: peptide substrate, enzyme G9afl; for Km / kcat (turnover number): 25°C, pH 9.0, duplicate
T1 sequence (Q9Z148 1-1263): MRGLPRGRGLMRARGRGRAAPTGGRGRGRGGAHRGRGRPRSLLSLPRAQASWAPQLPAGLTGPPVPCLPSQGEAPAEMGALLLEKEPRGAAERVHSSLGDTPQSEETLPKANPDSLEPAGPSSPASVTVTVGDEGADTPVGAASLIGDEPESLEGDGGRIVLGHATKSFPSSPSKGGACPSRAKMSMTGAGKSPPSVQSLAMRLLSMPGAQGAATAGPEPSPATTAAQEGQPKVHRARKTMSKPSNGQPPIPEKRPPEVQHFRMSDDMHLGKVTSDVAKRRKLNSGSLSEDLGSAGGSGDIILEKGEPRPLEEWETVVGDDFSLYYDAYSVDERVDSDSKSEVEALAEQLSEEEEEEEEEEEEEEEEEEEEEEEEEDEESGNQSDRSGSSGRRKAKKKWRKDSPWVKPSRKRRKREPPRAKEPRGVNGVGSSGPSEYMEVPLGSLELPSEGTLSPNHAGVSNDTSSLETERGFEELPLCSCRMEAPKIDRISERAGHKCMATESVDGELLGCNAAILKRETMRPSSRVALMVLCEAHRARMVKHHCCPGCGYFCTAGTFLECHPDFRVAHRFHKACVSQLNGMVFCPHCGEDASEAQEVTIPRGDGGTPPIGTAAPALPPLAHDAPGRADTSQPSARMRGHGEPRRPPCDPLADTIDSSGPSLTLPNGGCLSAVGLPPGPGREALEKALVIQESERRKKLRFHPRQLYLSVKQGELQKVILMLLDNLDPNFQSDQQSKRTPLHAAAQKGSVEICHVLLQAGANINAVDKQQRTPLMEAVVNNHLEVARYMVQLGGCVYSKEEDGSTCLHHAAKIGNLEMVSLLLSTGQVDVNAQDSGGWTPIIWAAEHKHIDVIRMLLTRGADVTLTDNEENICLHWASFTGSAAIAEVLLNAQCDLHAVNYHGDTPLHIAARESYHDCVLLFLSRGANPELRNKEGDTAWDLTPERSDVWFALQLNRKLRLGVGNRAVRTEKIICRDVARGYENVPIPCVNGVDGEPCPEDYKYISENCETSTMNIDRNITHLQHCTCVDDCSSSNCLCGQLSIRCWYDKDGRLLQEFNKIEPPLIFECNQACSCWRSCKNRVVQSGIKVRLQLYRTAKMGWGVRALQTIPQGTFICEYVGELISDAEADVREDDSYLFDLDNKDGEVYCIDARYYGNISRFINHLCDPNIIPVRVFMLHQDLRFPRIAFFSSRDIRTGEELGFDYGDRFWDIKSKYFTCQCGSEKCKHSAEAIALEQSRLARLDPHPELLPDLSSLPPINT

[4] = system: G9amut; experiment: Methylation of modified H3 peptide substrates by G9amut; assay type: biochemical, murine; conditions: 25 nM G9amut; Figure 4B
[5] = biological target: T1, G9afl; experiment: Methylation of modified H3 peptide substrates by wild-type G9a; assay type: biochemical, murine; conditions: 25 nM G9afl; Figure 4B
[6] = system: full-length G9a; experiment: In vitro methylation of GST-G9a fusion fragments by G9afl; assay type: biochemical, murine; conditions: for methylation / radioactive incorporation of GST fusion fragment: fluorography and radioactive incorporation of each band, Figure 2D; for methylation of GST fusion by G9afl: tritiated AdoMet, fluorography, Figure 2C
[7] = system: G9a; experiment: Methyltransferase assay with peptide spanning amino acids 160–175 of G9a; assay type: biochemical, murine; conditions: even after 1 h of incubation; Supplementary Figure 1
[8] = system: Wt-H3; experiment: Steady-state kinetics of G9a enzymes with Wt-H3 peptide; assay type: biochemical; conditions: GST fusion enzymes with Wt-H3, steady-state conditions; Supplementary Figure 2
[9] = system: HP1α; experiment: Immunofluorescence co-localization with HP1α in COS-7 cells; assay type: cell-based; conditions: 48 h after transfection, Figure 6

Molecule: C[S+](CC[C@H](N)C(=O)[O-])C[C@H]1O[C@@H](n2cnc3c(N)ncnc32)[C@H](O)[C@@H]1O (stereo partly drawn) [cold AdoMet, S-adenosyl-L-methionine]
- autoradiography signal for G9a [1]: not apparent
- autoradiography signal for H3 [2]: not apparent

Molecule: CADVKVHRARKTMPKSV [EuHMT]
- kcat/Km [3]: 172 10^6 × M^−1 h^−1
- Km [3]: 0.5 ± 0.05 µM
- kcat (turnover number) [3]: 0.0239 s⁻¹ and 0.0239 ± 0.00056 s⁻¹

Molecule: CARTKQTARKS(p)TGG [H3S10p]
- effect of phosphorylated peptide on enzyme [4]: inhibited both enzymes
- effect of phosphorylated peptide on enzyme [5]: inhibited both enzymes

Molecule: CARTKQTARKST(p)GG [H3T11p]
- effect of phosphorylated peptide on enzyme [4]: inhibited both enzymes
- effect of phosphorylated peptide on enzyme [5]: inhibited both enzymes

Molecule: CGQPKVHRARKTMPKSV [G9a]
- kcat (turnover number) [3]: 0.0183 s⁻¹

Molecule: CPQKKVFKARKTMRVSD [mAM]
- kcat/Km [3]: 140 10^6 × M^−1 h^−1
- Km [3]: 0.7 ± 0.05 µM
- kcat (turnover number) [3]: 0.0272 s⁻¹ and 0.0272 ± 0.0011 s⁻¹

Molecule: GST-G9a (210–246/K243A) (AQGAATAGPEPSPATTAAQEGQPKVHRARKTMSAPSN; also: GST fusion; UniProt Q9Z148 210-246, looked up, variant K243A)
- methylation / radioactive incorporation of GST fusion fragment [6]: decrease in K239 methylation

Molecule: GST-G9a (210–264/K239A) (AQGAATAGPEPSPATTAAQEGQPKVHRARATMSKPSNGQPPIPEKRPPEVQHFRM; also: GST fusion; UniProt Q9Z148 210-264, looked up, variant K239A)
- methylation / radioactive incorporation of GST fusion fragment [6]: impaired

Molecule: IVLGHATKSFPSSPSK [G9aK167]
- methyl group incorporation to the peptide [7]: did not observe methyl group incorporation to the peptide

B1: 1–117: GST fusion containing 1–117 amino acids of G9a (protein, UniProt Q9Z148 1-117, looked up, fragment)
chain: MRGLPRGRGLMRARGRGRAAPTGGRGRGRGGAHRGRGRPRSLLSLPRAQASWAPQLPAGLTGPPVPCLPSQGEAPAEMGALLLEKEPRGAAERVHSSLGDTPQSEETLPKANPDSLE
modifications: GST fusion
- methylation of GST fusion by G9afl [6]: did not methylate

B2: 264–633: GST fusion containing 264–633 amino acids of G9a (protein, UniProt Q9Z148 264-633, looked up, fragment)
chain: MSDDMHLGKVTSDVAKRRKLNSGSLSEDLGSAGGSGDIILEKGEPRPLEEWETVVGDDFSLYYDAYSVDERVDSDSKSEVEALAEQLSEEEEEEEEEEEEEEEEEEEEEEEEEDEESGNQSDRSGSSGRRKAKKKWRKDSPWVKPSRKRRKREPPRAKEPRGVNGVGSSGPSEYMEVPLGSLELPSEGTLSPNHAGVSNDTSSLETERGFEELPLCSCRMEAPKIDRISERAGHKCMATESVDGELLGCNAAILKRETMRPSSRVALMVLCEAHRARMVKHHCCPGCGYFCTAGTFLECHPDFRVAHRFHKACVSQLNGMVFCPHCGEDASEAQEVTIPRGDGGTPPIGTAAPALPPLAHDAPGRADTSQ
modifications: GST fusion
- methylation of GST fusion by G9afl [6]: did not methylate

B3: GST-G9afl (K167A) (protein, UniProt Q9Z148 1-1263, looked up, variant K167A)
chain: MRGLPRGRGLMRARGRGRAAPTGGRGRGRGGAHRGRGRPRSLLSLPRAQASWAPQLPAGLTGPPVPCLPSQGEAPAEMGALLLEKEPRGAAERVHSSLGDTPQSEETLPKANPDSLEPAGPSSPASVTVTVGDEGADTPVGAASLIGDEPESLEGDGGRIVLGHATASFPSSPSKGGACPSRAKMSMTGAGKSPPSVQSLAMRLLSMPGAQGAATAGPEPSPATTAAQEGQPKVHRARKTMSKPSNGQPPIPEKRPPEVQHFRMSDDMHLGKVTSDVAKRRKLNSGSLSEDLGSAGGSGDIILEKGEPRPLEEWETVVGDDFSLYYDAYSVDERVDSDSKSEVEALAEQLSEEEEEEEEEEEEEEEEEEEEEEEEEDEESGNQSDRSGSSGRRKAKKKWRKDSPWVKPSRKRRKREPPRAKEPRGVNGVGSSGPSEYMEVPLGSLELPSEGTLSPNHAGVSNDTSSLETERGFEELPLCSCRMEAPKIDRISERAGHKCMATESVDGELLGCNAAILKRETMRPSSRVALMVLCEAHRARMVKHHCCPGCGYFCTAGTFLECHPDFRVAHRFHKACVSQLNGMVFCPHCGEDASEAQEVTIPRGDGGTPPIGTAAPALPPLAHDAPGRADTSQPSARMRGHGEPRRPPCDPLADTIDSSGPSLTLPNGGCLSAVGLPPGPGREALEKALVIQESERRKKLRFHPRQLYLSVKQGELQKVILMLLDNLDPNFQSDQQSKRTPLHAAAQKGSVEICHVLLQAGANINAVDKQQRTPLMEAVVNNHLEVARYMVQLGGCVYSKEEDGSTCLHHAAKIGNLEMVSLLLSTGQVDVNAQDSGGWTPIIWAAEHKHIDVIRMLLTRGADVTLTDNEENICLHWASFTGSAAIAEVLLNAQCDLHAVNYHGDTPLHIAARESYHDCVLLFLSRGANPELRNKEGDTAWDLTPERSDVWFALQLNRKLRLGVGNRAVRTEKIICRDVARGYENVPIPCVNGVDGEPCPEDYKYISENCETSTMNIDRNITHLQHCTCVDDCSSSNCLCGQLSIRCWYDKDGRLLQEFNKIEPPLIFECNQACSCWRSCKNRVVQSGIKVRLQLYRTAKMGWGVRALQTIPQGTFICEYVGELISDAEADVREDDSYLFDLDNKDGEVYCIDARYYGNISRFINHLCDPNIIPVRVFMLHQDLRFPRIAFFSSRDIRTGEELGFDYGDRFWDIKSKYFTCQCGSEKCKHSAEAIALEQSRLARLDPHPELLPDLSSLPPINT
modifications: full-length GST fusion
- kcat [8]: 0.0183 s⁻¹

B4: GFP-G9amut (protein, UniProt Q9Z148 1-1263, looked up, variant K233A K239A K243A)
chain: MRGLPRGRGLMRARGRGRAAPTGGRGRGRGGAHRGRGRPRSLLSLPRAQASWAPQLPAGLTGPPVPCLPSQGEAPAEMGALLLEKEPRGAAERVHSSLGDTPQSEETLPKANPDSLEPAGPSSPASVTVTVGDEGADTPVGAASLIGDEPESLEGDGGRIVLGHATKSFPSSPSKGGACPSRAKMSMTGAGKSPPSVQSLAMRLLSMPGAQGAATAGPEPSPATTAAQEGQPAVHRARATMSAPSNGQPPIPEKRPPEVQHFRMSDDMHLGKVTSDVAKRRKLNSGSLSEDLGSAGGSGDIILEKGEPRPLEEWETVVGDDFSLYYDAYSVDERVDSDSKSEVEALAEQLSEEEEEEEEEEEEEEEEEEEEEEEEEDEESGNQSDRSGSSGRRKAKKKWRKDSPWVKPSRKRRKREPPRAKEPRGVNGVGSSGPSEYMEVPLGSLELPSEGTLSPNHAGVSNDTSSLETERGFEELPLCSCRMEAPKIDRISERAGHKCMATESVDGELLGCNAAILKRETMRPSSRVALMVLCEAHRARMVKHHCCPGCGYFCTAGTFLECHPDFRVAHRFHKACVSQLNGMVFCPHCGEDASEAQEVTIPRGDGGTPPIGTAAPALPPLAHDAPGRADTSQPSARMRGHGEPRRPPCDPLADTIDSSGPSLTLPNGGCLSAVGLPPGPGREALEKALVIQESERRKKLRFHPRQLYLSVKQGELQKVILMLLDNLDPNFQSDQQSKRTPLHAAAQKGSVEICHVLLQAGANINAVDKQQRTPLMEAVVNNHLEVARYMVQLGGCVYSKEEDGSTCLHHAAKIGNLEMVSLLLSTGQVDVNAQDSGGWTPIIWAAEHKHIDVIRMLLTRGADVTLTDNEENICLHWASFTGSAAIAEVLLNAQCDLHAVNYHGDTPLHIAARESYHDCVLLFLSRGANPELRNKEGDTAWDLTPERSDVWFALQLNRKLRLGVGNRAVRTEKIICRDVARGYENVPIPCVNGVDGEPCPEDYKYISENCETSTMNIDRNITHLQHCTCVDDCSSSNCLCGQLSIRCWYDKDGRLLQEFNKIEPPLIFECNQACSCWRSCKNRVVQSGIKVRLQLYRTAKMGWGVRALQTIPQGTFICEYVGELISDAEADVREDDSYLFDLDNKDGEVYCIDARYYGNISRFINHLCDPNIIPVRVFMLHQDLRFPRIAFFSSRDIRTGEELGFDYGDRFWDIKSKYFTCQCGSEKCKHSAEAIALEQSRLARLDPHPELLPDLSSLPPINT
modifications: full-length GFP fusion
- co-localization with HP1α [9]: did not co-localize with HP1α

Source: publication PMC2175347 (Nucleic Acids Research, 2007)
